These results are taken from ChEMBL document CHEMBL1649122, “Abc1p is a multidrug efflux transporter that tips the balance in favor of innate azole resistance in Candida krusei” (2009).

Values after ≈ are worked out from the molar mass of the structure shown. Active and inactive are the calls of the source. The calls are words filed in the database; no cut-off is given here.

In test [1] the target is ATP binding cassette transporter Abc1p (Issatchenkia orientalis) (UniProt Q09GQ4). Nature of the test: Inhibition of Candida krusei Abc1p expressed in Saccharomyces cerevisiae isolate AD assessed as reduction of itraconazole MIC at 1 ug after 48 hrs by agarose diffusion assay. Particulars: Pichia kudriavzevii.
Test [2] shares this target. Nature of the test: Inhibition of Candida krusei Abc1g expressed in Saccharomyces cerevisiae isolate ADdelta assessed as reduction of fluconazole MIC at 2.5 ug/ml after 48 hrs by checkerboard susceptibility assay. Particulars: Pichia kudriavzevii. In a few lines: (§1)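 Checkerboard liquid microdilution in CSM (pH 7.0). FLC or ITC MICs of AD/CkABC1g or C. krusei B2399 were measured across a range of milbemycin concentrations. Interaction was expressed as fractional inhibitory concentration index (FICI).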

Test [3] shares this target. Nature of the test: Inhibition of Candida krusei B2399 Abc1p assessed as reduction of itraconazole MIC at 1 ug after 48 hrs by agarose diffusion assay. Particulars: Pichia kudriavzevii.
Test [4] shares this target. In words: Inhibition of Candida krusei B2399 Abc1p assessed as reduction of itraconazole MIC at 2.5 ug/ml after 48 hrs by checkerboard susceptibility assay. Particulars: Pichia kudriavzevii. In a few lines: as §1
The target is the same in test [5]. In words: Inhibition of Candida krusei IF011 Abc1p assessed as reduction of itraconazole MIC at 1 ug after 48 hrs by agarose diffusion assay. Particulars: Pichia kudriavzevii.
Test [6] shares this target. Nature of the test: Inhibition of Candida krusei B2399 Abc1p assessed as reduction of fluconazole MIC at 2.5 ug/ml after 48 hrs by checkerboard susceptibility assay. Particulars: Pichia kudriavzevii. In a few lines:
as §1

Test [7] has the same target. In words: Inhibition of Candida krusei Abc1g expressed in Saccharomyces cerevisiae isolate ADdelta assessed as reduction of itraconazole MIC at 2.5 ug/ml after 48 hrs by checkerboard susceptibility assay. Particulars: Pichia kudriavzevii. In short, it runs like this: as §1
Test [8] has as its system Saccharomyces cerevisiae. Nature of the test: Fold resistant, ratio of MIC for Saccharomyces cerevisiae isolate ADdelta overexpressing Candida krusei ERG11C to MIC for Saccharomyces cerevisiae isolate ADdelta overexpressing Abc1p. Type of test: functional. In a few lines:
(§2)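 Fold resistance is the ratio of azole MICs between S. cerevisiae overexpressing strains. The MICs were measured by liquid broth microdilution in CSM medium at pH 7.0. The ERG11 or ABC1 constructs are integrated at the PDR5 locus.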

Test [9] relates to Pichia kudriavzevii. In words: Antimicrobial activity against Candida krusei NZCDC 89.102 after 48 hrs by liquid microdilution assay. Type of test: functional. Particulars: NZCDC 89.102, 48 h. In a few lines: (§3)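 Liquid broth microdilution susceptibility assay in CSM medium at pH 7.0, which was also the medium used for the expression studies. Fungal strains were maintained in YPD. The S. cerevisiae test strains carry C. krusei ABC1 or fungal ERG11 alleles integrated at the chromosomal PDR5 locus.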
(In broth dilution the organism is exposed to a series of concentrations in liquid medium.)

Test [10] has as its system Saccharomyces cerevisiae. Nature of the test: Antimicrobial activity against Saccharomyces cerevisiae isolate ADdelta overexpressing Abc1p after 48 hrs by liquid microdilution assay. Type of test: functional. In a few lines: as §3
Test [11] has as its system Pichia kudriavzevii. Nature of the test: Antimicrobial activity against Candida krusei NZCDC 90.147 after 48 hrs by CLSI method. Type of test: functional. In short, it runs like this: (§4)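 Azole MICs were determined by the CLSI M27-A2 broth microdilution reference method. They were interpreted against the CLSI breakpoints. Strains were maintained in YPD medium (1% yeast extract, 2% peptone, 2% glucose).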

For test [12], the system named is Saccharomyces cerevisiae. In words: Antimicrobial activity against Saccharomyces cerevisiae isolate AD overexpressing Candida krusei ERG11C after 48 hrs by liquid microdilution assay. Type of test: functional. In short, it runs like this:
as §3

The test system of test [13] is Pichia kudriavzevii. In words: Antimicrobial activity against Candida krusei IFO0011 after 48 hrs by CLSI method. Particulars: IFO0011, 48 h. Type of test: functional. In a few lines: as §4
In test [14] the target is ATP binding cassette transporter Abc1p (Issatchenkia orientalis) (UniProt Q09GQ4). In words: Inhibition of Candida krusei ABC1 expressed in Saccharomyces cerevisiae isolate ADdelta at 0.36 nM. Particulars: Pichia kudriavzevii. In short, it runs like this: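 Agarose disk-diffusion test of S. cerevisiae AD overexpressing C. krusei Abc1p, with the parent AD strain as comparison. Cells were pregrown from YPD overnight into CSM to mid-log at 30°C. They were seeded at OD600 0.008 in CSM with 0.6% agarose, overlaid on CSM agar (pH 7.0). Paper disks carrying set nmol amounts of xenobiotic were applied, and plates were incubated at 30°C for 48 h before reading growth inhibition zones.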

Test [15] shares this target. In words: Inhibition of Candida krusei […] expressed in Saccharomyces cerevisiae isolate ADdelta assessed as fractional inhibitory concentration index at 2.5 ug/ml after 48 hrs by checkerboard susceptibility assay. Particulars: Pichia kudriavzevii. In a few lines: (§5)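 Checkerboard susceptibility assay combining the Abc1p inhibitor with FLC or ITC. MICs were determined at various inhibitor concentrations. The fractional inhibitory concentration index was calculated for each combination.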

The test system of test [16] is Saccharomyces cerevisiae. In words: Fold resistant, ratio of MIC for Saccharomyces cerevisiae isolate ADdelta overexpressing Saccharomyces cerevisiae ERG11 to MIC for Saccharomyces cerevisiae isolate ADdelta overexpressing Abc1p. Type of test: functional. In a few lines:
as §2

Test [17] has as its system Saccharomyces cerevisiae. In words: Antimicrobial activity against Saccharomyces cerevisiae isolate ADdelta overexpressing Saccharomyces cerevisiae ERG11 after 48 hrs by liquid microdilution assay. Type of test: functional. In short, it runs like this:
as §3

Test [18] has as its system Pichia kudriavzevii. Nature of the test: Antimicrobial activity against Candida krusei NZCDC 89.221 after 48 hrs by liquid microdilution assay. Type of test: functional. Particulars: NZCDC 89.221, 48 h. In short, it runs like this: as §3
Test [19] relates to Saccharomyces cerevisiae. Nature of the test: Fold resistant, ratio of MIC for Saccharomyces cerevisiae isolate ADdelta overexpressing Candida krusei ERG11g to MIC for Saccharomyces cerevisiae isolate ADdelta overexpressing Abc1p. Type of test: functional. In short, it runs like this:
as §2

Test [20] relates to Pichia kudriavzevii. In words: Antimicrobial activity against Candida krusei B2399 after 48 hrs by liquid microdilution assay. Particulars: B2399, 48 h. Type of test: functional. In a few lines: as §3
In test [21] the test system is Saccharomyces cerevisiae. Nature of the test: Antimicrobial activity against Saccharomyces cerevisiae isolate ADdelta overexpressing Candida albicans ERG11A after 48 hrs by liquid microdilution assay. Type of test: functional. In a few lines: as §3
The target of test [22] is ATP binding cassette transporter Abc1p (Issatchenkia orientalis) (UniProt Q09GQ4). Nature of the test: Inhibition of Candida krusei B2399 Abc1p assessed as fractional inhibitory concentration index at 2.5 ug/ml after 48 hrs by checkerboard susceptibility assay. Particulars: Pichia kudriavzevii. In a few lines:
as §5

Test [23] concerns Pichia kudriavzevii. Nature of the test: Antimicrobial activity against Candida krusei NZCDC 89.221 after 48 hrs by CLSI method. Type of test: functional. In short, it runs like this:
as §4

Test [24] concerns Pichia kudriavzevii. In words: Increase in ERG11 mRNA expression in Candida krusei B2399 at 2 times MIC concentration after 1 hr by hot-phenol extraction based Northern blotting. Type of test: functional, organism-based. In a few lines:
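Logarithmically grown C. krusei B2399 was exposed to azole for 60 min (2x MIC for VRC, MCZ and ITC; 1x MIC for FLC) alongside an untreated control. Total RNA was extracted with hot phenol, and 10 µg was run on 1.2% denaturing agarose. It was Northern blotted and probed with a radiolabeled ERG11 fragment. ACT1 mRNA served as internal control, with EtBr-stained rRNA showing loading.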

The subject of test [25] is Saccharomyces cerevisiae. Nature of the test: Antimicrobial activity against Saccharomyces cerevisiae isolate ADdelta overexpressing Candida krusei ERG11g after 48 hrs by liquid microdilution assay. Type of test: functional. In a few lines:
as §3

The test system of test [26] is Pichia kudriavzevii. Nature of the test: Antimicrobial activity against Candida krusei NZCDC 90.147 after 48 hrs by liquid microdilution assay. Type of test: functional. Particulars: NZCDC 90.147, 48 h. In a few lines: as §3
For test [27], the system named is Saccharomyces cerevisiae. Nature of the test: Fold resistant, ratio of MIC for Saccharomyces cerevisiae isolate ADdelta overexpressing Candida albicans ERG11A to MIC for Saccharomyces cerevisiae isolate ADdelta overexpressing Abc1p. Type of test: functional. In a few lines: as §2
Test [28] deals with Pichia kudriavzevii. In words: Antimicrobial activity against Candida krusei NZCDC 89.102 after 48 hrs by CLSI method. Type of test: functional. In a few lines:
as §4

Test [29] relates to Pichia kudriavzevii. Nature of the test: Antimicrobial activity against Candida krusei NZCDC 89.021 after 48 hrs by liquid microdilution assay. Type of test: functional. Particulars: NZCDC 89.021, 48 h. In a few lines: as §3
For test [30], the system named is Pichia kudriavzevii. Nature of the test: Antimicrobial activity against Candida krusei B2399 after 48 hrs by CLSI method. Type of test: functional. Particulars: B2399, 48 h. In a few lines: as §4
The test system of test [31] is Pichia kudriavzevii. Nature of the test: Antimicrobial activity against Candida krusei IFO0011 after 48 hrs by liquid microdilution assay. Type of test: functional. Particulars: IFO0011, 48 h. In short, it runs like this: as §3
For test [32], the system named is Pichia kudriavzevii. In words: Antimicrobial activity against Candida krusei NZCDC 89.021 after 48 hrs by CLSI method. Type of test: functional. Particulars: NZCDC 89.021, 48 h. In short, it runs like this: as §4

As to `CC1=C[C@H]2C(=O)O[C@H]3C[C@@H](C/C=C(\C)C[C@@H](C)/C=C/C=C(\C)[C@]2(O)[C@H](O)[C@@H]1O)O[C@@]1(CC[C@H](C)[C@@H](C)O1)C3`, the result in [1], in test [2], in test [3], in test [4], in test [5] and in test [6] was Active. In addition, in test [7], the result was Active.
With `C/C=C(\C)C(=O)OCC1=C[C@H]2C(=O)O[C@H]3C[C@@H](C/C=C(\C)C[C@@H](C)/C=C/C=C4\CO[C@H]([C@@H]1O)[C@@]42O)O[C@@]1(CC[C@H](C)[C@@H](C)O1)C3`, the outcome in test [1], in test [2], in [3], in [5] and in test [7] was Active. In addition, the figures for the MIC in test [4] and in test [6] were 0.125 µg/mL and 64 µg/mL, respectively.
Consider `CCC(C)n1ncn(-c2ccc(N3CCN(c4ccc(OCC5COC(Cn6cncn6)(c6ccc(Cl)cc6Cl)O5)cc4)CC3)cc2)c1=O` (stereo not given) [ITRACONAZOLE], for which the ratio in [8] was 2; in test [16], 8; in test [19] it was 128; in test [27], 4. The MIC in test [9] worked out at 2 µg/mL (≈ 2.83 µM); in test [10] it was 0.031 µg/mL (≈ 0.0439 µM); in test [11] it was 0.25 µg/mL (≈ 0.354 µM); in [12] it was 0.063 µg/mL (≈ 0.0893 µM); in [13], 0.25 µg/mL (≈ 0.354 µM); in test [17], 0.25 µg/mL (≈ 0.354 µM). Moreover, the MIC is 1 µg/mL (≈ 1.42 µM) in test [18]; 0.5 µg/mL (≈ 0.709 µM) in [20]; 0.125 µg/mL (≈ 0.177 µM) in test [21]; 0.125 µg/mL (≈ 0.177 µM) in test [23]; 4 µg/mL (≈ 5.67 µM) in test [25]; 1 µg/mL (≈ 1.42 µM) in test [26]. For the same molecule, the MIC in test [28] was found to be 0.25 µg/mL (≈ 0.354 µM); in test [29] it was 1 µg/mL (≈ 1.42 µM); in [30], 0.25 µg/mL (≈ 0.354 µM); in test [31], 1 µg/mL (≈ 1.42 µM); in test [32], 0.25 µg/mL (≈ 0.354 µM). For the same molecule, the result in test [14] was inactive. For the same molecule, the fractional inhibitory concentration index (FICI) in test [15] is 0.104; in [22], 0.298. Besides, in test [24], the outcome was Active.
Regarding `CO[C@@H]1C(CO)=C[C@H]2C(=O)O[C@H]3C[C@@H](C/C=C(\C)C[C@@H](C)/C=C/C=C4\CO[C@H]1[C@@]42O)O[C@@]1(CC[C@H](C)[C@@H](C)O1)C3`, the outcome in test [1], in test [3] and in [5] was Active.
Turning to `CC(C)=CC(=O)OCC1=C[C@H]2C(=O)O[C@H]3C[C@@H](C/C=C(\C)C[C@@H](C)/C=C/C=C4\CO[C@H]([C@@H]1O)[C@@]42O)O[C@@]1(CC[C@H](C)[C@@H](C)O1)C3`, the outcome in [1], in test [3] and in test [5] was Active.
